The text below walks through data of ChEMBL document CHEMBL2029264, “Indole-based fibrates as potential hypolipidemic and antiobesity agents” (J Med Chem, 2012).

The test system of series [1] is Rattus norvegicus. Nature of the series: Antihyperlipidemic activity in po dosed Triton WR-1339-induced hyperlipidemic rat assessed as decrease in plasma triglyceride level. The format is functional, organism-based. The method, boiled down:
(§1)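 Triton WR-1339 given to rats to induce hyperlipidemia; oral dosing. Plasma TC, PL, TG in mg/dL; PHLA as […]/h/mL plasma. Mean ± SD of six rats; Triton group compared with control, Triton plus dosed group compared with Triton group.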

Series [2] has as its system Rattus norvegicus. Put plainly: Antihyperlipidemic activity in HFD-induced hyperlipidemic Charles Foster rat assessed as decrease in plasma VLDL-apoprotein level at 100 mg/kg, po administered for 4 weeks relative to control. The format is functional. Set-up: scale not given: the % may be the effect or the level left. A digest of the protocol:
(§2)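 After 4 weeks high-fat feeding plus 4 weeks daily dosing, overnight fast, retro-orbital blood into EDTA tubes. Serum split into VLDL, LDL and HDL by polyanionic precipitation; each fraction assayed for TC, PL, TG and apoprotein (mg/dL plasma). Pooled data from 6 rats/group, mean ± SD, dosed groups compared with high-fat group.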

Series [3] has as its system Rattus norvegicus. Put plainly: Antihyperlipidemic activity in HFD-induced hyperlipidemic Charles Foster rat assessed as increase in plasma HDL-triglyceride level at 100 mg/kg, po administered for 4 weeks relative to control. The format is functional. A digest of the protocol:
as §2

Series [4] concerns Rattus norvegicus. Nature of the series: Antihyperlipidemic activity in HFD-induced hyperlipidemic Charles Foster rat assessed as decrease in plasma VLDL-triglyceride level at 100 mg/kg, po administered for 4 weeks relative to control. In kind it is functional. Set-up: scale not given: the % may be the effect or the level left. A digest of the protocol:
as §2

Series [5] concerns Rattus norvegicus. Put plainly: Antihyperlipidemic activity in HFD-induced hyperlipidemic Charles Foster rat assessed as decrease in plasma LDL-phospholipid level at 100 mg/kg, po administered for 4 weeks relative to control. In kind it is functional. Set-up: scale not given: the % may be the effect or the level left. The method, boiled down:
as §2

In series [6] the test system is Rattus norvegicus. Nature of the series: Antiobesity activity in HFD-induced hyperlipidemic Charles Foster rat assessed as decrease in gonadal fat-pad at 100 mg/kg, po administered for 4 weeks. More on the design: dose 100 mg/kg. In kind it is functional, organism-based. The method, boiled down:
(§3)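 Adult male Charles Foster rats given high-fat or normal diet 4 weeks, then diet plus vehicle or daily dosing 4 more weeks, sacrificed at week 8. Body weight gain, food intake, food efficiency ratio (weight gain/food intake over the period), and mesenteric, gonadal, inguinal and perirenal fat-pad weights recorded; mean ± SD, n = 6.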

Series [7] deals with Rattus norvegicus. Nature of the series: Antihyperlipidemic activity in Triton WR-1339-induced hyperlipidemic rat assessed as decrease in plasma triglyceride level at 100 mg/kg, po relative to control. The format is functional. More on the design: scale not given: the % may be the effect or the level left. The method, boiled down: as §1
In series [8] the test system is Rattus norvegicus. Nature of the series: Antihyperlipidemic activity in Triton WR-1339-induced hyperlipidemic rat assessed as increase in PHLA enzyme level at 150 mg/kg, po. The format is functional. A digest of the protocol:
(§4)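 Separate set of Triton WR-1339-induced hyperlipidemic rats, oral doses of 50, 100 and 150 mg/kg. Plasma TC, PL, TG in mg/dL; PHLA as […]/h/mL plasma. Mean ± SD of six rats versus Triton group.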

For series [9], the system named is Rattus norvegicus. Put plainly: Antihyperlipidemic activity in HFD-induced hyperlipidemic Charles Foster rat assessed as increase in plasma HDL-apoprotein level at 100 mg/kg, po administered for 4 weeks relative to control. In kind it is functional. The method, boiled down:
as §2

Series [10] concerns Rattus norvegicus. Nature of the series: Antihyperlipidemic activity in Triton WR-1339-induced hyperlipidemic rat assessed as increase in LCAT enzyme level at 150 mg/kg, po. In kind it is functional. A digest of the protocol:
as §4

In series [11] the test system is Rattus norvegicus. Put plainly: Antihyperlipidemic activity in HFD-induced hyperlipidemic Charles Foster rat assessed as decrease in serum phospholipid level at 100 mg/kg, po administered for 4 weeks relative to control. The format is functional. Set-up: scale not given: the % may be the effect or the level left. A digest of the protocol:
(§5)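 Male Charles Foster rats (200−225 g): high-fat diet 4 weeks, then diet plus daily dosing 4 weeks. Overnight fast, retro-orbital blood in EDTA (3 mg/mL blood), centrifuged to serum. TC, PL, TG in mg/dL; LCAT as nmol cholesterol released/h/L plasma. Mean ± SD; dosed groups compared with high-fat group, P by significance levels.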

Series [12] has as its system Rattus norvegicus. Put plainly: Antihyperlipidemic activity in Triton WR-1339-induced hyperlipidemic rat assessed as decrease in plasma phospholipid level at 150 mg/kg, po. In kind it is functional. A digest of the protocol:
as §4

Series [13] concerns Rattus norvegicus. Nature of the series: Antihyperlipidemic activity in HFD-induced hyperlipidemic Charles Foster rat assessed as decrease in serum total cholesterol level at 100 mg/kg, po administered for 4 weeks relative to control. In kind it is functional. More on the design: scale not given: the % may be the effect or the level left. A digest of the protocol:
as §5

For series [14], the system named is Rattus norvegicus. Nature of the series: Antiobesity activity in HFD-induced hyperlipidemic Charles Foster rat assessed as decrease in food efficacy ratio at 100 mg/kg, po administered for 4 weeks. In kind it is functional, organism-based. Set-up: dose 100 mg/kg. A digest of the protocol:
as §3

Series [15] deals with Rattus norvegicus. Put plainly: Antihyperlipidemic activity in HFD-induced hyperlipidemic Charles Foster rat assessed as decrease in liver phospholipid level at 100 mg/kg, po administered for 4 weeks relative to control. Set-up: scale not given: the % may be the effect or the level left. The format is functional. A digest of the protocol: (§6)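 Adult male Charles Foster rats (200−225 g), high-fat diet 4 weeks, then diet plus daily dosing 4 more weeks; overnight fast, sacrifice, liver washed in cold 0.15 M KCl and held at 4 °C. Lipids extracted from liver homogenate in CHCl3/CH3OH (2:1 v/v), TC, PL and TG read in mg/g; pooled data from 6 rats/group, mean ± SD.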

Series [16] has as its system Rattus norvegicus. Nature of the series: Antihyperlipidemic activity in Triton WR-1339-induced hyperlipidemic rat assessed as decrease in plasma phospholipid level at 100 mg/kg, po relative to control. The format is functional. More on the design: scale not given: the % may be the effect or the level left. The method, boiled down:
as §1

The test system of series [17] is Rattus norvegicus. Nature of the series: Antihyperlipidemic activity in HFD-induced hyperlipidemic Charles Foster rat assessed as decrease in liver triglyceride level at 100 mg/kg, po administered for 4 weeks relative to control. In kind it is functional. More on the design: scale not given: the % may be the effect or the level left. The method, boiled down: as §6

For series [18], the system named is Rattus norvegicus. Nature of the series: Antihyperlipidemic activity in Triton WR-1339-induced hyperlipidemic rat assessed as increase in PHLA enzyme level at 100 mg/kg, po. In kind it is functional. The method, boiled down: as §1
Series [19] has as its system Rattus norvegicus. Nature of the series: Antihyperlipidemic activity in HFD-induced hyperlipidemic Charles Foster rat assessed as decrease in plasma VLDL-phospholipid level at 100 mg/kg, po administered for 4 weeks relative to control. The format is functional. Set-up: scale not given: the % may be the effect or the level left. The method, boiled down:
as §2

Series [20] relates to Rattus norvegicus. Put plainly: Antihyperlipidemic activity in Triton WR-1339-induced hyperlipidemic rat assessed as increase in PHLA enzyme level at 50 mg/kg, po. The format is functional. A digest of the protocol:
as §4

Series [21] concerns Rattus norvegicus. Put plainly: Toxicity in HFD-induced hyperlipidemic Charles Foster rat assessed as decrease in food intake at 100 mg/kg, po administered for 4 weeks. In kind it is organism-based. More on the design: dose 100 mg/kg, route oral. Particulars: in vivo, 672 h. A digest of the protocol: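 Adult male Charles Foster rats (200−225 g) were kept at 25−26 °C, 50−70% humidity, and a 12/12 h light/dark cycle. They were fed a high-fat diet for 4 weeks to induce hyperlipidemia, then given high-fat diet plus test agent at 100 mg/kg/d for another 4 weeks. Food intake was recorded over the experimental period, with n = 6 per group, and animals were sacrificed after 8 weeks.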

In series [22] the test system is Rattus norvegicus. Put plainly: Antihyperlipidemic activity in HFD-induced hyperlipidemic Charles Foster rat assessed as increase in plasma HDL-phospholipid level at 100 mg/kg, po administered for 4 weeks relative to control. In kind it is functional. The method, boiled down: as §2
Series [23] deals with Rattus norvegicus. Nature of the series: Antihyperlipidemic activity in HFD-induced hyperlipidemic Charles Foster rat assessed as reactivation of LPL activity at 100 mg/kg, po administered for 4 weeks relative to control. The format is functional. The method, boiled down:
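Male Charles Foster rats fed high-fat diet 4 weeks, then diet plus daily dosing 4 weeks. Liver homogenized (10% w/v) in cold 100 mM phosphate buffer pH 7.2; total lipolytic LPL activity read as nmol free fatty acid formed/h/mg protein; pooled data from 6 rats/group, mean ± SD.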

For series [24], the system named is Rattus norvegicus. Nature of the series: Antihyperlipidemic activity in Triton WR-1339-induced hyperlipidemic rat assessed as increase in LCAT enzyme level at 50 mg/kg, po. The format is functional. The method, boiled down: as §4

The source made the active and inactive calls. The rule behind the calls is not given here.

Consider `CCOC(=O)C(C)Oc1ccc(C(c2cn(CC)c3ccccc23)c2cn(CC)c3ccccc23)cc1` (stereo not drawn), for which the Activity entry in series [1] is “Dose-dependent effect”; in series [2] it was 26%; in [3], 11%; in series [4], 24%; in series [5], 25%; in [7], 25%. The Activity is 16% in series [9]; 18 nmol/h/mL in series [10]; 24% in series [11]; 29 mg/dL in series [12]; 25% in series [13]; 28% in series [15]. The Activity is reported as 23% in series [16]; 27% in series [17]; 16% in series [19]; “Non-toxic” in series [21]; 13% in series [22]; 20% in [23]. Besides, the Activity in [24] is 8 nmol/h/mL. Also, the outcome in series [6] and in [14] was Active. Also, the values for the percent increase in series [8], in series [18] and in series [20] were 15%, 12% and 11%, respectively.
`CCOC(=O)CCCOc1ccc(C(c2cn(C)c3ccccc23)c2cn(C)c3ccccc23)cc1`: the Activity entry in series [1] was “Dose-dependent effect”; in series [2], 33%; in series [3], 14%; in series [4], 17%; in [5], 20%; in series [7], 27%. For the same compound, the Activity stood at 14% in series [9]; 21 nmol/h/mL in series [10]; 25% in series [11]; 29 mg/dL in series [12]; 28% in series [13]; 23% in [15]. The Activity in series [16] is reported as 14%; in series [17], 24%; in series [19] it was 11%; in [21] it was “Non-toxic”; in [22] it was 8%; in series [23], 14%. The Activity in series [24] was determined as 11 nmol/h/mL. Besides, the result in series [6] and in series [14] was Active. Also, the percent increase in [8] worked out at 20%; in series [18], 15%; in [20], 10%.
